From ChEMBL document CHEMBL1155349, “Identification of small molecule inhibitors of proline-rich tyrosine kinase 2 (Pyk2) with osteogenic activity in osteoblast cells” (Bioorg Med Chem Lett, 2009)
pEC50, pIC50: −log10 of the molar value. Blank lines part the entries; values can stand above or below the compound they belong to.

Columns and labels:
Focal adhesion kinase 1 = Focal adhesion kinase 1 (Homo sapiens, UniProt Q05397); assay: Inhibition of human FAK by HTRF assay
[1] = target: Protein-tyrosine kinase 2-beta (Mus musculus) (UniProt Q9QVP9); assay: Inhibition of mouse Pyk2 in […] cells assessed as increase in calcium level; type: cell-based
Protein-tyrosine kinase 2-beta (Mus musculus), sequence (Q9QVP9 whole entry, looked up): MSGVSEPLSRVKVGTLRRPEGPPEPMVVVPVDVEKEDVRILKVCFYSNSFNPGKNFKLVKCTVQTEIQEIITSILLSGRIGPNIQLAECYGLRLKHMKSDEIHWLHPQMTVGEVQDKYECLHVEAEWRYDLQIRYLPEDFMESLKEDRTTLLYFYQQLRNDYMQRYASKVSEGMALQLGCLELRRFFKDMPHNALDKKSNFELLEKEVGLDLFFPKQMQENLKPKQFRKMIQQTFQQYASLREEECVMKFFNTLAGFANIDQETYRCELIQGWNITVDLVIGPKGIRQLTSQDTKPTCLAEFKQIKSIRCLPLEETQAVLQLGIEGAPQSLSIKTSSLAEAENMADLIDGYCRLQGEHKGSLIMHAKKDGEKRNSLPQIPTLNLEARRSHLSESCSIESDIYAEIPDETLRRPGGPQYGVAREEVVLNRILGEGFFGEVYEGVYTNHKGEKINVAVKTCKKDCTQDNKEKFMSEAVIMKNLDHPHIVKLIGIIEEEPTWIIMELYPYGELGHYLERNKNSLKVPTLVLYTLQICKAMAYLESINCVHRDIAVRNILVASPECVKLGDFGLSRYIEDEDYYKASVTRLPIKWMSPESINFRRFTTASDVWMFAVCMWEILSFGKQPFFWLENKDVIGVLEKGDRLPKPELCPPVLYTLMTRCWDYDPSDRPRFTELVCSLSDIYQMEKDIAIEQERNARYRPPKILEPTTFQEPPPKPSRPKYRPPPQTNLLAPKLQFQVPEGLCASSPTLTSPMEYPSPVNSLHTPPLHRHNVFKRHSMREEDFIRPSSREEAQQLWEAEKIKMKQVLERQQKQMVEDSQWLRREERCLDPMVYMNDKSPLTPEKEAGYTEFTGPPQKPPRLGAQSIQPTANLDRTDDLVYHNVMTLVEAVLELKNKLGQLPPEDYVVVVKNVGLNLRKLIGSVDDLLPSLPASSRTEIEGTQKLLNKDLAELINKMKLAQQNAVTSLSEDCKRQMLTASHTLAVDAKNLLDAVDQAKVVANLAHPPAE
Summary of the method: (§1)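 MC3T3 osteoblast cells were grown with increasing inhibitor concentrations for up to 3 weeks. Alkaline phosphatase, osteocalcin and calcium were measured as osteogenic markers after three weeks in culture, and ALP was also measured at additional time points. EC50 values came from the dose-response. Culture and dosing conditions followed an earlier report.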

[2] = target: T1, Protein-tyrosine kinase 2-beta (Mus musculus, UniProt Q9QVP9); assay: (§2) Inhibition of mouse Pyk2 in […] cells assessed as increase in alkaline phosphatase level; type: cell-based; summary of the method: as §1
T1 sequence (Q9QVP9 whole entry): as the sequence (Q9QVP9 whole entry, looked up) above

[3] = target: Protein-tyrosine kinase 2-beta (Mus musculus) (UniProt Q9QVP9); assay: as §2; type: cell-based; summary of the method: as §1
[4] = target: T1, Protein-tyrosine kinase 2-beta; assay: (§3) Inhibition of mouse Pyk2 in […] cells assessed as increase in osteocalcin level; type: cell-based; summary of the method: as §1
[5] = target: Protein-tyrosine kinase 2-beta (Mus musculus) (UniProt Q9QVP9); assay: as §3; type: cell-based; summary of the method: as §1
[6] = target: T2, Protein-tyrosine kinase 2-beta (Homo sapiens, UniProt Q14289); assay: Inhibition of human PyK2 Y402 autophosphorylation expressed in 293T cells by immunofluorescence assay; type: cell-based
T2 sequence (Q14289 whole entry): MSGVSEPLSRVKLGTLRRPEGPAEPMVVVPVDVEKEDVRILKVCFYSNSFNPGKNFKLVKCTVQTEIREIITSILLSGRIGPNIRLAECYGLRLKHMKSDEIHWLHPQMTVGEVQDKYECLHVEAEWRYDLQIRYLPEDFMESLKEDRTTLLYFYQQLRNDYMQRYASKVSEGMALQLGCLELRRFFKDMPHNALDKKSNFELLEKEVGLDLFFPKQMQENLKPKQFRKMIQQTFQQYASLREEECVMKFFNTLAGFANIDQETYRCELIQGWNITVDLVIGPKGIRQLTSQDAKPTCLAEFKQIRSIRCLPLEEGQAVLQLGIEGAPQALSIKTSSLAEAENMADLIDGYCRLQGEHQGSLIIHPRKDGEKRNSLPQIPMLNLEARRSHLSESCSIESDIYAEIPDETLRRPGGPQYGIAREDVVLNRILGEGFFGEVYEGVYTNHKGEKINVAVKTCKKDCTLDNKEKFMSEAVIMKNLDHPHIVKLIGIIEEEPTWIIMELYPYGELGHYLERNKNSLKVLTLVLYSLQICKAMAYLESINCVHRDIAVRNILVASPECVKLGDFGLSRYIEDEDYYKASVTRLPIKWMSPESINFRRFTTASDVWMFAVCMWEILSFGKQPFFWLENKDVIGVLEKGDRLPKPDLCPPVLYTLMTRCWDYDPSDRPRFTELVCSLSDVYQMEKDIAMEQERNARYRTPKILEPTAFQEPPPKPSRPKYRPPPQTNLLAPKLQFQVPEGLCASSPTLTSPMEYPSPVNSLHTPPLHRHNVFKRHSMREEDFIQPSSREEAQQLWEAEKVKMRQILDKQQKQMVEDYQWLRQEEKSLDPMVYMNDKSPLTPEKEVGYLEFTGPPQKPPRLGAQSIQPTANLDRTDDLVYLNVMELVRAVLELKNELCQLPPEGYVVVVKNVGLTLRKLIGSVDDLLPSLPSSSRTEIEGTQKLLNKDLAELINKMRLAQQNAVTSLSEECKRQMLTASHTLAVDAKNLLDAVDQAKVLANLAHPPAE

[7] = target: Interferon-induced, double-stranded RNA-activated protein kinase (Homo sapiens, UniProt P19525); assay: Inhibition of PKR
Interferon-induced, double-stranded RNA-activated protein kinase, sequence (P19525 whole entry): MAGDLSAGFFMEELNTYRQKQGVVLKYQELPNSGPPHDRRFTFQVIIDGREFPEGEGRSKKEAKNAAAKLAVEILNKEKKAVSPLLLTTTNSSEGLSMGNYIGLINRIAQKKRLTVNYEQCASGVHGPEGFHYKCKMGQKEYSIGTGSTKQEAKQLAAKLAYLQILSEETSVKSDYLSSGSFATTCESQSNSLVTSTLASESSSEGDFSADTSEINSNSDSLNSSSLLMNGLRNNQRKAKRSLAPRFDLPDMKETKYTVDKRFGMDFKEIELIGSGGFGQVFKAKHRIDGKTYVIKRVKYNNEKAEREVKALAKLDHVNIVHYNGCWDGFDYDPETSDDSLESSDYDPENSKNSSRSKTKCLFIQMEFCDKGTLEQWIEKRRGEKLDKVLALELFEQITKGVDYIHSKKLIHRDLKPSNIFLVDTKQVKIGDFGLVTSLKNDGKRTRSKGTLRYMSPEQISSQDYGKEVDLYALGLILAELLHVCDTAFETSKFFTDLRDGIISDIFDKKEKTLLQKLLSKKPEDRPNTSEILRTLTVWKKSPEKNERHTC

[8] = Inhibition of Aurora 2
[9] = target: T2, Protein-tyrosine kinase 2-beta; assay: Inhibition of human Pyk2 by HTRF assay
[10] = target: T3, Tyrosine-protein kinase JAK3 (Homo sapiens, UniProt P52333); assay: Inhibition of Jak3
T3 sequence (P52333 whole entry): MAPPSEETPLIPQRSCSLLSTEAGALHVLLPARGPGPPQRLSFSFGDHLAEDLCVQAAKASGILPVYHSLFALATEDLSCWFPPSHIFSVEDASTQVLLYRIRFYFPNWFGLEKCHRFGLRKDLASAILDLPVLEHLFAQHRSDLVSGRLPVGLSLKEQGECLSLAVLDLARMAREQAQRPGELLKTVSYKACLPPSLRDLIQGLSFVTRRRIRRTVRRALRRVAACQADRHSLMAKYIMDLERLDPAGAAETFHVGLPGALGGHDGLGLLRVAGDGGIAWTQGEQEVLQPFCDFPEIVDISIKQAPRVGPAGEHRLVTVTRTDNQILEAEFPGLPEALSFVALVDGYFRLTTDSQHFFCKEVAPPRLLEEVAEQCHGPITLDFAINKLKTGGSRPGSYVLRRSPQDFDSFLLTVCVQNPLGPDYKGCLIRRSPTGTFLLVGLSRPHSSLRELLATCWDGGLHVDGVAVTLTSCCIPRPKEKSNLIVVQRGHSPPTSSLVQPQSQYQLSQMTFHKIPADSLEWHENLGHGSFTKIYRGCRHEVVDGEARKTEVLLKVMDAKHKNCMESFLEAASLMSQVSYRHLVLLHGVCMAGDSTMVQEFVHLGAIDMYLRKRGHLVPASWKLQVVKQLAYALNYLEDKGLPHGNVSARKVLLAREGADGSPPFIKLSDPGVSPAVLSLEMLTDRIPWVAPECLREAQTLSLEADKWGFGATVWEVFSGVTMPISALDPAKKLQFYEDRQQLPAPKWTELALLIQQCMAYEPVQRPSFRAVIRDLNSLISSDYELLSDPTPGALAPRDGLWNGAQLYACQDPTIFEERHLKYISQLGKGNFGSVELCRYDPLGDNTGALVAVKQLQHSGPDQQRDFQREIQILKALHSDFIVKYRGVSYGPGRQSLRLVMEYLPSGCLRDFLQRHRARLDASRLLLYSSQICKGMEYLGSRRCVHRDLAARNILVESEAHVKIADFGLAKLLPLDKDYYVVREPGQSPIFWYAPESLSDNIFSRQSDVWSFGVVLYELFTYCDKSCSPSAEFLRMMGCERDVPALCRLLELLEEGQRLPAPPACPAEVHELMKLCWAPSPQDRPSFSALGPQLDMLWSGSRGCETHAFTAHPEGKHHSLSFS

[11] = target: Tyrosine-protein kinase JAK2 (Homo sapiens, UniProt O60674); assay: Inhibition of Jak2
[12] = target: Non-receptor tyrosine-protein kinase TYK2 (Homo sapiens, UniProt P29597); assay: Inhibition of TYK2
Non-receptor tyrosine-protein kinase TYK2, sequence (P29597 whole entry): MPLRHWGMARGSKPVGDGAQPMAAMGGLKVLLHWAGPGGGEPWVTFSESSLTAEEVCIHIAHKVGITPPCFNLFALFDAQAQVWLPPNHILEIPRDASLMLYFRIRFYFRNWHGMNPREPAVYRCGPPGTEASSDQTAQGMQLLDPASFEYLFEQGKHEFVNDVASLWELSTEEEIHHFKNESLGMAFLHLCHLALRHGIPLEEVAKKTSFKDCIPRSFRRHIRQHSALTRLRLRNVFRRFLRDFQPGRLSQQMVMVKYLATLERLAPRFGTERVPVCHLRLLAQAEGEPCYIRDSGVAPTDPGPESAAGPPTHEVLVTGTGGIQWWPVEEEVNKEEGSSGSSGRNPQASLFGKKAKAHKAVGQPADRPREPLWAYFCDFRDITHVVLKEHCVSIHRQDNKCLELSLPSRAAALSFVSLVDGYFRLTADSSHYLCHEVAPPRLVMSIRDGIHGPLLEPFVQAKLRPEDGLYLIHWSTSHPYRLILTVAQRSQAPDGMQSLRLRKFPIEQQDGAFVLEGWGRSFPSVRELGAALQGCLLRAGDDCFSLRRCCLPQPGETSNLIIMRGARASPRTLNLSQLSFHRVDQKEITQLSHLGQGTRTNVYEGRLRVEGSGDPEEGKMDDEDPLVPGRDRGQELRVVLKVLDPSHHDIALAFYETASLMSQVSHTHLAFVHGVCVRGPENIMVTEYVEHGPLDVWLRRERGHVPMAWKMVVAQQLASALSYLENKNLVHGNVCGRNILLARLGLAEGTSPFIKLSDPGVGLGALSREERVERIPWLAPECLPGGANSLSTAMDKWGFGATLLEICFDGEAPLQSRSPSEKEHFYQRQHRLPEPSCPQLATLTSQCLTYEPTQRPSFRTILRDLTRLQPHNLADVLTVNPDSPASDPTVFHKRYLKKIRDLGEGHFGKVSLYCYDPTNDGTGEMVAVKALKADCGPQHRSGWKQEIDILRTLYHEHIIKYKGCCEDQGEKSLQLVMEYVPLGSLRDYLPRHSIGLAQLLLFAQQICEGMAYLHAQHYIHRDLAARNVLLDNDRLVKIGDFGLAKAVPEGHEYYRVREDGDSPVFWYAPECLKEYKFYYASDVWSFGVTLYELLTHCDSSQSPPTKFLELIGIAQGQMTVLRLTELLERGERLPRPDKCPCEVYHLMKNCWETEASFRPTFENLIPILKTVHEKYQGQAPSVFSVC

[13] = target: T4, Eukaryotic translation initiation factor 2-alpha kinase 3 (Homo sapiens, UniProt Q9NZJ5); assay: Inhibition of PEK
T4 sequence (Q9NZJ5 whole entry): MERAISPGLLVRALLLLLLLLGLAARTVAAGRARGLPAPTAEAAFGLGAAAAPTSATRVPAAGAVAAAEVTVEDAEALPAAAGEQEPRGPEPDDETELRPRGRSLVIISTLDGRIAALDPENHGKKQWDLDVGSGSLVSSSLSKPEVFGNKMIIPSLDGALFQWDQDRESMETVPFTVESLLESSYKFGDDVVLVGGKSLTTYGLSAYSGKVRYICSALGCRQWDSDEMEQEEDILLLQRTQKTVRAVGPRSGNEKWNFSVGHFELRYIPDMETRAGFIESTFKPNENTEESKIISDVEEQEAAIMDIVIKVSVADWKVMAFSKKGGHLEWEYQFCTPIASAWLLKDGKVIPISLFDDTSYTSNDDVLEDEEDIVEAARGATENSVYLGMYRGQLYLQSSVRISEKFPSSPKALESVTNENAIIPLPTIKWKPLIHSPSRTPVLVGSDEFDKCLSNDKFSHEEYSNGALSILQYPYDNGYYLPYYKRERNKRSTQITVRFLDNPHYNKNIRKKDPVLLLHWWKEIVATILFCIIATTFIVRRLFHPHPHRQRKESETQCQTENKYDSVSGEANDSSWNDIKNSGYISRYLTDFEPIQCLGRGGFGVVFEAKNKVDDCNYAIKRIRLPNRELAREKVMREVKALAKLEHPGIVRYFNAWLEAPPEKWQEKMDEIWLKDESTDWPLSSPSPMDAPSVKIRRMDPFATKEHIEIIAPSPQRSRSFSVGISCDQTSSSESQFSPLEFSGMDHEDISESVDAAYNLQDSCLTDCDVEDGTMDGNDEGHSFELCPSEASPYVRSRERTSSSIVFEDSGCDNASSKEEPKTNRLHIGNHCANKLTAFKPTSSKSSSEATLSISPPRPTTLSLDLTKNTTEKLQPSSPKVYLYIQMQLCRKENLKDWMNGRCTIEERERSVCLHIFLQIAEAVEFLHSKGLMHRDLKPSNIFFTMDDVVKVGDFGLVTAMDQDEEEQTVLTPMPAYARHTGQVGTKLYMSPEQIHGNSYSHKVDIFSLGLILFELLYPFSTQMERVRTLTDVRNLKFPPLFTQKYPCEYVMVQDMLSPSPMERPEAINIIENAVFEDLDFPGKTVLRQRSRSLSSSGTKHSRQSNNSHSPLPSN

[14] = target: Tyrosine-protein kinase JAK1 (Homo sapiens, UniProt P23458); assay: Inhibition of Jak1

Focal adhesion kinase 1, sequence (Q05397 whole entry): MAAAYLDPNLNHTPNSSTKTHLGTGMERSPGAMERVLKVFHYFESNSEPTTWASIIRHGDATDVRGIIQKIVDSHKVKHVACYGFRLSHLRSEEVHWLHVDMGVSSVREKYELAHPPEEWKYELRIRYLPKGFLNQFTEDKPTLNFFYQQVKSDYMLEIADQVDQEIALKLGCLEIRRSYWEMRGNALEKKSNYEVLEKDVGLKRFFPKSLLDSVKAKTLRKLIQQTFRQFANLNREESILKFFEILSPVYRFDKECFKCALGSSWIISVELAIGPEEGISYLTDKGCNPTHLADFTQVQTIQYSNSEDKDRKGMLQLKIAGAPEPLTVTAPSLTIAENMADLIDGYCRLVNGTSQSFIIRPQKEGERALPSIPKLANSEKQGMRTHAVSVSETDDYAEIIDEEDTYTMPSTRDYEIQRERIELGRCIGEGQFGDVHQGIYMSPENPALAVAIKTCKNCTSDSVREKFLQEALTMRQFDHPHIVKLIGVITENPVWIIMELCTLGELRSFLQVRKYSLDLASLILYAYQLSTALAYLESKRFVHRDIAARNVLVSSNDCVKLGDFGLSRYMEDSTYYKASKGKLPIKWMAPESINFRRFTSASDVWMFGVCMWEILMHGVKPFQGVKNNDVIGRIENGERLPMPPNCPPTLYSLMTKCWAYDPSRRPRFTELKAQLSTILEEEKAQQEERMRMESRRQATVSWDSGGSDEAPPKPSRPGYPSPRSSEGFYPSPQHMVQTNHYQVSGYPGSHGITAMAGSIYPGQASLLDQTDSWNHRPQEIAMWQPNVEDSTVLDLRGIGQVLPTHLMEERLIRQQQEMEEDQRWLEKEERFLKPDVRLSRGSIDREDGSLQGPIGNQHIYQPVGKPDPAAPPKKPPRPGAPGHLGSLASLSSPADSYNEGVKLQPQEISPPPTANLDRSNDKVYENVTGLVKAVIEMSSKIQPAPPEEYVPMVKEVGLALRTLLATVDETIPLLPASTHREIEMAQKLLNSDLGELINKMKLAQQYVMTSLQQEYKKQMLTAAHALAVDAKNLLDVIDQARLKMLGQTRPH

pIC50 (Focal adhesion kinase 1): < 3.90
Structure (SMILES): COc1cc2nccc(Oc3ccc(NC(=O)c4c(N(C)C)ccn(-c5ccccc5)c4=O)nc3)c2cc1OC

pIC50 (Focal adhesion kinase 1): < 3.90
Activity [1]: Dose-dependent effect
pEC50 [2]: 8.00
Activity [3]: Dose-dependent effect
pEC50 [4]: 8.00
Activity [5]: Dose-dependent effect
Structure (SMILES): COc1cc2nccc(Oc3ccc(NC(=O)c4cc(-c5cccs5)cn(-c5ccccc5)c4=O)nc3)c2cc1OC

pIC50 (Focal adhesion kinase 1): < 3.90
Structure (SMILES): COc1ccc2c(Oc3ccc(NC(=O)c4cc(-c5cnccn5)cn(-c5ccccc5)c4=O)nc3)ccnc2c1

Structure (SMILES): CNc1ccn(Cc2ccccc2)c(=O)c1C(=O)Nc1ccc(Oc2ccnc3cc(OC)c(OC)cc23)cn1
pIC50 (Focal adhesion kinase 1): < 3.90

pIC50 (Focal adhesion kinase 1): < 3.90
Structure (SMILES): COCCNc1ccn(-c2ccccc2)c(=O)c1C(=O)Nc1ccc(Oc2ccnc3cc(OC)ccc23)cn1

pIC50 [6]: 6.96
pIC50 [7]: < 6.00
pIC50 [8]: < 6.00
pIC50 (Focal adhesion kinase 1): 4.77
pIC50 [9]: 7.46
pIC50 [10]: < 6.00
pIC50 [11]: < 6.00
pIC50 [12]: < 6.00
Activity [1]: Dose-dependent effect
pIC50 [13]: < 6.00
pEC50 [2]: 8.00
Activity [3]: Dose-dependent effect
pEC50 [4]: 8.00
Activity [5]: Dose-dependent effect
pIC50 [14]: < 6.00
Structure (SMILES): CNc1ccn(-c2ccccc2)c(=O)c1C(=O)Nc1ccc(Oc2ccnc3cc(OC)c(OC)cc23)cn1

pIC50 (Focal adhesion kinase 1): < 3.90
Structure (SMILES): COc1cc2nccc(Oc3ccc(NC(=O)c4c(N5CCN(C)CC5)ccn(-c5ccccc5)c4=O)nc3)c2cc1OC

pIC50 (Focal adhesion kinase 1): < 3.90
Structure (SMILES): COc1cc2nccc(Oc3ccc(NC(=O)c4cc(-c5cccnc5)cn(-c5ccccc5)c4=O)nc3)c2cc1OC

pIC50 (Focal adhesion kinase 1): < 3.90
Structure (SMILES): COc1ccc2c(Oc3ccc(NC(=O)c4cc(-c5cccnc5)cn(-c5ccccc5)c4=O)nc3)ccnc2c1
